Reference: ChEMBL document CHEMBL1126069, “Synthesis of high affinity fluorine-substituted ligands for the androgen receptor. Potential agents for imaging prostatic cancer by positron emission tomography” (J Med Chem, 1992)

Assays:
[1] = Relative affinity for rat androgen receptor(AR) and human Sex steroid binding protein (SBP)
In short: (§1)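 Each ratio is AR relative binding affinity divided by the RBA for PgR, MR or SBP. The AR source was ventral prostate cytosol from mature male Holtzman rats orchidectomized 24 h before. Cytosol was preincubated with triamcinolone acetonide to block PgR and corticosteroid receptors. [3H]R1881 served as tracer, incubated 18 h at 0 °C. Free ligand was removed with dextran-coated charcoal, 15 min at 0 °C. AR RBA is on a percent scale versus R1881.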

Rattus norvegicus [2] = species on record: Rattus norvegicus; assay: Relative affinity for rat androgen receptor(AR) and mineralocorticoid receptor(MR); in short: as §1
Rattus norvegicus [3] = species on record: Rattus norvegicus; assay: Relative affinity for rat androgen receptor(AR) and progesterone receptor(PgR); in short: as §1
[4] = target: T1, Mineralocorticoid receptor (Rattus norvegicus) (UniProt P22199); assay: Displacement of [3H]aldosterone from rat Mineralocorticoid receptor
T1 sequence (whole entry): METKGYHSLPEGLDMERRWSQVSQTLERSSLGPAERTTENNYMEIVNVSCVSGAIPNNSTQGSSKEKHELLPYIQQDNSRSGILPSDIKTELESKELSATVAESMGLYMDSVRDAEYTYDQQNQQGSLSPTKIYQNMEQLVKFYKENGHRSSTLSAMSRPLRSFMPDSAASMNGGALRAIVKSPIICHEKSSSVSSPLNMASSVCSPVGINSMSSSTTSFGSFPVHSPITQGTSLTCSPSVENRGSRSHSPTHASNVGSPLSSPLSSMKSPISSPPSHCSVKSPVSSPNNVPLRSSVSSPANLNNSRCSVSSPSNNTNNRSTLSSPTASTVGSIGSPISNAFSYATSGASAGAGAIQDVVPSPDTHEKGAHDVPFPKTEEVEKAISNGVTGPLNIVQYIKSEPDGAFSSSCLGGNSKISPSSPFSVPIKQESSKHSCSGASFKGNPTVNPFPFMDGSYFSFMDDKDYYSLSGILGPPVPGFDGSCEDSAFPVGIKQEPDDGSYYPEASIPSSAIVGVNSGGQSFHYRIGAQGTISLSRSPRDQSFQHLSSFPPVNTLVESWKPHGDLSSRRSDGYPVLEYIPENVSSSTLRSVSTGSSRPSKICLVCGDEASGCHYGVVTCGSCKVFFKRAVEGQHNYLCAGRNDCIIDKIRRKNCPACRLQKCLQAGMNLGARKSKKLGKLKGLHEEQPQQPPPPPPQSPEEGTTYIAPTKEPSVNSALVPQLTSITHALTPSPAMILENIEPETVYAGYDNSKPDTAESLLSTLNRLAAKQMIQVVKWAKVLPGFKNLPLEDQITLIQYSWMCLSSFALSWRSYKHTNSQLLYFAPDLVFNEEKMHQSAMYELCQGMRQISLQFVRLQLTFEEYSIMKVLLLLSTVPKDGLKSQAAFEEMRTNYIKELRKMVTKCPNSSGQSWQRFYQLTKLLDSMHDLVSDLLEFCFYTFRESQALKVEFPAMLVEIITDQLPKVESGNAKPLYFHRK
In short: (§2)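 Competitive radiometric binding assay giving relative binding affinities. The reference standards were R5020 for rat PgR, aldosterone for rat MR and estradiol for human SBP.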

[5] = target: T2, Progesterone receptor (Rattus norvegicus) (UniProt Q63449); assay: Displacement of [3H]R5020 from rat progesterone receptor(PgR); in short: as §2
T2 sequence (whole entry): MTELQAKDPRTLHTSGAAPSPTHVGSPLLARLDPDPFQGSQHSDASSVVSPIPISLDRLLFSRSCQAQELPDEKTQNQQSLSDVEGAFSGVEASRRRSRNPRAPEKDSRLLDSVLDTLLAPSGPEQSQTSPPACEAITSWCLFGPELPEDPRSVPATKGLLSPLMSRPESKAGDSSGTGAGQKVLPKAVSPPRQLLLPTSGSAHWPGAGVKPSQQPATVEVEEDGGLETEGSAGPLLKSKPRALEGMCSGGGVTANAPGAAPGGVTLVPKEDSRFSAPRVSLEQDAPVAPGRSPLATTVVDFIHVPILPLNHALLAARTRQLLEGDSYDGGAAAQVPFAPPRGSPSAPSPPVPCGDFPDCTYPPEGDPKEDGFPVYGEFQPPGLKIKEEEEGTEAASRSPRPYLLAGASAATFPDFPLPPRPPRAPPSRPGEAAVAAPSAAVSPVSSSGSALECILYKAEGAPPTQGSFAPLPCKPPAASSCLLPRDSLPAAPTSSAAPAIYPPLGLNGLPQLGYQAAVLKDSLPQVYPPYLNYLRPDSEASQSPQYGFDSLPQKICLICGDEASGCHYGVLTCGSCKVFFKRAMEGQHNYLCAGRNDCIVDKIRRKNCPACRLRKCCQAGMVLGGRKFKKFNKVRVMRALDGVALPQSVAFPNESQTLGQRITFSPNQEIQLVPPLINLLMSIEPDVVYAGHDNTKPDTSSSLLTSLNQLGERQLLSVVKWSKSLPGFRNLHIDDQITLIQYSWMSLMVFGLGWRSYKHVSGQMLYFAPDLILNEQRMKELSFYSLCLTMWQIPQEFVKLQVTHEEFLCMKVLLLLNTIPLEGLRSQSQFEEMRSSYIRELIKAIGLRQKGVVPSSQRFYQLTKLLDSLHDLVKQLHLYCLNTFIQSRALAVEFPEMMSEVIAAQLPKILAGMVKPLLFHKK

[6] = target: T3, Sex hormone-binding globulin (Homo sapiens) (UniProt P04278); assay: Displacement of [3H]estradiol from human Sex steroid binding protein (SBP); in short: as §2
T3 sequence (whole entry): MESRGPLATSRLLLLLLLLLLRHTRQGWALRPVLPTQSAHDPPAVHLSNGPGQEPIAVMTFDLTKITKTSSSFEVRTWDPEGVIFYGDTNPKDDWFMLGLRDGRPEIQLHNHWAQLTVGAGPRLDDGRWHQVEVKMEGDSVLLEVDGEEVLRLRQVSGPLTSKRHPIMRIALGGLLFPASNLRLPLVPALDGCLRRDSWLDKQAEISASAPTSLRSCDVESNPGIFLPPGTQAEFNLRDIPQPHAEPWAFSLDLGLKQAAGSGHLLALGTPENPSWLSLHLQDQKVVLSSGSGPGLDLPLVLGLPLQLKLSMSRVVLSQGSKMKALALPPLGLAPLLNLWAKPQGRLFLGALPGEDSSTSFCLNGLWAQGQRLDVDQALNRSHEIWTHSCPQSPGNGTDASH

Row | Compound | RBA ratio [1] | RBA ratio (Rattus norvegicus [2]) | RBA ratio (Rattus norvegicus [3]) | relative binding affinity (RBA) [4] | relative binding affinity (RBA) [5] | relative binding affinity (RBA) [6]
1 | C[C@@H]1CC2=CC(=O)CC[C@@H]2C2CC[C@@]3(C)C(CC[C@@]3(O)CF)C21 (some centres not stated) | 17.7 | 61.9 | 5.2 | 0.86 | 10.3 | 3
2 | C[C@@H]1CC2=CC(=O)CC[C@@H]2C2CC[C@@]3(C)C(CC[C@]3(C)O)C21 (some centres not stated) | 6.2 | 20.7 | 5.8 | 5.7 | 20.4 | 19
3 | C[C@@H]1CC2=CC(=O)CC[C@@H]2C2CC[C@@]3(C)C(C[C@@H](F)[C@@H]3O)C21 (some centres not stated) | 5.5 | 104 | 3.8 | 0.21 | 5.7 | 4.01
4 | C[C@@H]1CC2=CC(=O)CC[C@@H]2C2CC[C@@]3(C)C(C[C@H](F)[C@]3(C)O)C21 (some centres not stated) | 23.7 | 385 | 10.3 | 0.08 | 3 | 1.3
5 | C[C@]12CC[C@H]3[C@@H](CCC4=CC(=O)CC[C@@H]43)[C@@H]1CC[C@@H]2O | – | – | – | 2 | 3.1 | 29.9
6 | C[C@@H]1CC2=CC(=O)CC[C@@H]2C2CC[C@@]3(C)C(C[C@@H](F)[C@]3(C)O)C21 (some centres not stated) | 12 | 101 | 2.6 | 0.37 | 14.4 | 3.1
7 | C[C@]12CC[C@H]3[C@@H](CCC4=CC(=O)CC[C@@]43C)[C@@H]1CC[C@@H]2O | – | – | – | 4.19 | 0.09 | 417
8 | C[C@@H]1CC2=CC(=O)CC[C@@H]2C2CC[C@@]3(C)C(CC[C@@H]3O)C21 (some centres not stated) | 5.4 | 210 | 42.1 | 0.74 | 3.7 | 28.7
9 | C[C@]12CC[C@H]3[C@@H](CCC4CC(=O)CC[C@@]43C)[C@@H]1C[C@@H](F)[C@@H]2O (some centres not stated) | 0.02 | 75.5 | 56.1 | 0.05 | 0.07 | 228
10 | C[C@@H]1CC2=CC(=O)CC[C@@H]2C2CC[C@@]3(C)C(C[C@H](F)[C@@H]3O)C21 (some centres not stated) | 9.7 | 730 | 23.4 | 0.05 | 1.6 | 3.75
11 | C[C@]12C=CC3=C4CCC(=O)C=C4CCC3C1CC[C@@]2(O)CF (some centres not stated) | 8.5 | 4.2 | 1.8 | 4.5 | 10.5 | 2.2
12 | C[C@]1(O)CC[C@H]2[C@@H]3CCC4=CC(=O)CCC4=C3C=C[C@@]21C | 25 | 3.9 | 2.3 | 25.4 | 43.7 | 4
13 | C[C@]12CC[C@H]3[C@@H](CCC4CC(=O)CC[C@@]43C)[C@@H]1C[C@H](F)[C@@H]2O (some centres not stated) | 0.16 | 689 | 356 | 0.06 | 0.12 | 385
